Screening data deposited in PubChem by several laboratories.
Hits are enriched below; roughly 3.2% of the tested compounds scored in any of these assays.
MEKK3 PB1 HTS: raises or lowers MEK5 binding to the human MEKK3 PB1 domain | binding response (% of control), % at 10 µM | AID 1529 | bead-based flow cytometry, Alexa488-MEK5 binding to MEKK3; actives lie on both sides; 0 = blocked by unlabeled MEK5, 100 = vehicle | 290,000 compounds, 1.4% hits;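 active = binding response more than 3 SD above or below the average of its plate-row segment, actives on both sides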;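 also: Alexa488 bead fluorescence after subtracting the streptavidin-only scavenger bead signal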
Target sequence (Q99759 whole entry, looked up, the tested form may be a part): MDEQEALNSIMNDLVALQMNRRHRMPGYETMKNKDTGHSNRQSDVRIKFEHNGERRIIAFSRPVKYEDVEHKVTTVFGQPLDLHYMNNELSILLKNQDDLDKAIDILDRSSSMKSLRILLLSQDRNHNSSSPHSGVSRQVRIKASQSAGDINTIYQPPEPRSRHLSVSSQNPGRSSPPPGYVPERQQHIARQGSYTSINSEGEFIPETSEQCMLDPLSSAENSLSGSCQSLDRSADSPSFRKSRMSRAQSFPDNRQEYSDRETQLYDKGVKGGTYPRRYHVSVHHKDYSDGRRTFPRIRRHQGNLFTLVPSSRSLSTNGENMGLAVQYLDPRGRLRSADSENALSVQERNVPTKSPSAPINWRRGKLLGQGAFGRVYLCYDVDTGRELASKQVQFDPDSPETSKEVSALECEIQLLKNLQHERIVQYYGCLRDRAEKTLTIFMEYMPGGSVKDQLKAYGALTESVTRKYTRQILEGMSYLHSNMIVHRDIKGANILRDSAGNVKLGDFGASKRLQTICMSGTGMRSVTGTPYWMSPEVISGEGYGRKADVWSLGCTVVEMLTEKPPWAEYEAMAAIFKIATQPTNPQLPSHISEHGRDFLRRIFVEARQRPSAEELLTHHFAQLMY
MEKK2mut PB1 HTS: signal of MEK5 binding to mutant human MEKK2 PB1 domain | 290,000 compounds, 0.35% hits | percent response, % at 10 µM | bead flow cytometry, Alexa488-MEK5 binding to MEKK2 mutant | AID 1530; in the data active = percent response above about 24%, passing the limit was not always enough
UBC13 polyUb: inhibitors of human UBC13 polyubiquitin chain formation. P61088. TR-FRET. inhibition, % at 20 µM. 330,000 compounds, 0.47% hits; in the data active = inhibition above about 45%, passing the limit was not always enough
Target sequence (P61088 whole entry, looked up): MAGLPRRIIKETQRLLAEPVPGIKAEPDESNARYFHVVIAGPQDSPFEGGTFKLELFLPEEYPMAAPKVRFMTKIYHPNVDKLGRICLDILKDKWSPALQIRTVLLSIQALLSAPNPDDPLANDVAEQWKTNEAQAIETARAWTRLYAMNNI
Pemphigus Ab inh: human desmoglein-3 autoantibody binding inhibition; 310,000 compounds, 0.48% hits; binding (percent of control), % at 10 µM; DSG3-coupled beads, scFv-anti-DSG3-GFP binding, flow cytometry; active compounds read low; P32926;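 active = binding more than 3 SD below its plate's average and above zero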;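 also: hits lower antibody fragment binding to DSG3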
Apaf-1 inh: blocks human Apaf-1 apoptosome activity | reconstituted apoptosome caspase-3 activity, DEVD-Rh110 fluorescence | O14727 | inhibition, % at 20 µM | 330,000 compounds, 0.71% hits | AID 489030; active = inhibition of at least 40% at 20 µM;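 also: plate controls were DMSO wells for no effect and DEVD-CHO caspase inhibitor wells for full effect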
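Medium: Hepes buffer, pH 7.5 / System: biochemical Apaf-1 apoptosome reconstitution / Measured by: Rh110 fluorescence, excitation 480 nm, emission 540 nm / Times: compound with Apaf-1, dATP, procaspase-3 30 min, then 50 min reaction, room temperature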
MEKK2 WT-MEK5: raises or lowers MEK5 binding to wildtype human MEKK2 PB1 domain | bead flow cytometry, Alexa488-MEK5 binding to MEKK2 WT; actives lie on both sides | 290,000 compounds, 1.1% hits | Q9Y2U5 | binding response (% of control), % at 10 µM | AID 1531; in the data active = binding response below about 67% or above about 130%
Casp3 UBC13 ctr: caspase-3 inhibition (UBC13 counter-screen); Recombinant caspase-3, Caspase-Glo 3/7 luminescence, 60 min; 1,400 compounds, 4% hits; shares compounds with UBC13 polyUb; inhibition, % at 20 µM;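 active = mean inhibition across replicates above about 26%, limit read from the data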;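 also: plate controls were DMSO with caspase-3 for no effect and DMSO wells lacking enzyme for full effect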
UBC13 confirm: human UBC13 polyubiquitin inhibition, confirmed | shares compounds with UBC13 polyUb | UBC13 polyubiquitination, TR-FRET, biochemical | inhibition, % at 10 µM | 1,400 compounds, 68% hits; in the data active = inhibition above about 45%
Apaf-1 inh conf: Apaf-1 inhibition, single-dose confirmed; shares compounds with Apaf-1 inh; reconstituted apoptosome, caspase-3 DEVD-Rh110 fluorescence; inhibition, % at 20 µM; 1,800 compounds, 25% hits; AID 504614;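 active = mean inhibition of at least 40% at 20 µM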;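 also: plate controls were DMSO wells for no effect and DEVD-CHO caspase inhibitor control wells for full effect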
Rh110 interf inh: interferes with Rh110 fluorescence, flagging false Apaf-1 inhibitors; shares compounds with Apaf-1 inh; Rh110 fluorescence interference, quenched caspase reaction; activation (fluorescence interference), % at 20 µM; 1,800 tested, under 10 active; AID 504615;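 active = signal rise of 40% or more at 20 µM, treated as a fluorescence artifact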
Fluor interf inh: counter-screen for Apaf-1 inhibitors: fluorescence interference, dose response | fluorescence interference counterscreen, Apaf-1 assay format | 460 tested, under 10 active | shares compounds with Apaf-1 inh | IC50, µM | AID 588538; call rule not given here
Numbers without * were called inactive; . = not tested or not shown.

SMILES | MEKK3 PB1 HTS | MEKK2mut PB1 HTS | UBC13 polyUb | Pemphigus Ab inh | Apaf-1 inh | MEKK2 WT-MEK5 | Casp3 UBC13 ctr | UBC13 confirm | Apaf-1 inh conf | Rh110 interf inh | others
O=C(COc1ccccc1)N=C1SC2CS(=O)(=O)CC2N1Cc1ccccc1 (stereo unspecified) | 100.0 | 6.0 | -0.9 | 93.1 | 15.6 | 100.0 | . | . | . | .
COc1cccc(N2CCN(C(=O)NC3CCCCC3)CC2)c1 | 104.0 | 4.0 | -5.9 | 110.1 | -1.5 | 106.0 | . | . | . | .
NC1=NC[C@H](c2ccccc2)N1CCc1cc(C(F)(F)F)cc(C(F)(F)F)c1 | 110.0 | 10.0 | 80.4* | 108.2 | 54.3* | 106.0 | -2.4 | 53.0* | 29.8 | 7.6
Clc1c(-c2ccccc2)nnn1-c1ccccc1 | 97.0 | -2.0 | -9.7 | 116.9 | 1.7 | 101.0 | . | . | . | .
CSc1ccccc1C(=O)N(C)C(c1ccccc1)c1ccccc1 | 102.0 | 0.0 | -3.4 | 102.2 | 36.4 | 100.0 | . | . | . | .
Cc1[nH][nH]c(=O)c1C(c1ccc(-c2ccc(Cl)c(C(=O)O)c2)o1)c1c(C)[nH][nH]c1=O | 102.0 | -1.0 | . | 128.0 | . | 102.0 | . | . | . | .
C#CCOCCOCCOCCNc1nc(N2CCN(C(=O)[C@H]([C@@H](C)CC)n3cc(CCCCN)nn3)CC2)nc(N2CCN(C(=O)[C@H]([C@@H](C)CC)n3cc(CCCN=C(N)N)nn3)CC2)n1 | . | . | 53.0* | 108.6 | 46.0* | . | -1.8 | 47.7* | 2.5 | 4.7
Cc1ccc2nc(N(CCCN(C)C)C(=O)c3ccc(S(=O)(=O)N4CCc5ccccc5C4)cc3)sc2c1 | 113.0 | 55.0* | 77.8* | . | 53.0* | 223.0* | -6.0 | 110.1* | 19.6 | 6.6
CN(C)CCCN(C(=O)c1ccc(S(=O)(=O)N2CCc3ccccc3C2)cc1)c1nc2ccc(F)cc2s1 | 116.0 | 71.0* | 54.6* | . | 70.3* | 252.0* | 5.8 | 98.8* | 45.8* | 5.1 | Fluor interf inh=>100
CC12CCC3c4ccc(O)c([N+](=O)[O-])c4CCC3C1CCC2=O (stereo unspecified) | . | . | . | 101.8 | . | . | . | . | . | .
COc1ccc(C(=O)NCc2ccccc2CN2CCCC2)cc1S(=O)(=O)N1CCOCC1 | . | . | -0.2 | 109.3 | -6.5 | . | . | . | . | .
Cc1cc(=O)oc2cc(OCC(=O)NCCN3CCOCC3)c(Cl)cc12 | 96.0 | 0.0 | -4.9 | 102.5 | 1.7 | 95.0 | . | . | . | .
CCOCCCNC(=O)C(NC(=O)c1ccc2c(c1)OCO2)c1ccc(OC)cc1 (stereo unspecified) | 104.0 | 8.0 | -0.6 | 106.3 | -7.2 | 107.0 | . | . | . | .
CN(/N=C/c1ccc(-c2ccc([N+](=O)[O-])cc2)o1)c1ccccc1 | 100.0 | -21.0 | -117.9 | 231.2 | -3.2 | 97.0 | . | . | . | .
CCCCCc1ccc(OCCCC[n+]2cccc(C)c2)c(CCCCC)c1 | 72.0 | -10.0 | 59.4* | 100.9 | 61.0* | 124.0 | -3.1 | 89.7* | 40.2* | 8.9 | Fluor interf inh=>100
N=c1n(CC(=O)c2ccc(Br)cc2)c2ccccc2n1Cc1ccccc1 | . | . | 57.1* | 111.4 | 53.4* | . | -2.6 | 61.2* | -34.4 | 19.0
O=C(CCC(=O)N(CC(=O)NC1CCCC1)C1CCCC1)Nc1ccccn1 | 103.0 | -1.0 | -2.8 | . | -1.4 | 100.0 | . | . | . | .
COc1ccc(C(CNC(=O)COc2c(C)cc(C)cc2C)N2CCOCC2)cc1 (stereo unspecified) | . | . | 51.2* | 110.2 | 66.5* | . | -0.9 | 29.1 | 44.8* | 7.2 | Fluor interf inh=>100
NC1=NC[C@@H](CC2CCCCC2)N1CCc1cc(C(F)(F)F)cc(C(F)(F)F)c1 | . | . | 91.2* | 116.0 | 78.7* | . | -3.6 | 101.0* | 50.5* | 28.7 | Fluor interf inh=>100
Cc1ccc(S(=O)(=O)N2CCN(C(=O)C(C)Cn3cncn3)CC2)cc1 (stereo unspecified) | 103.0 | -1.0 | 5.3 | . | 0.2 | 102.0 | . | . | . | .
Oc1ccc(C[C@@H]2CNCCN2CCC23CC4CC(CC(C4)C2)C3)cc1 | . | . | 58.1* | 105.5 | 47.0* | . | -3.3 | 24.7 | 1.5 | 5.1
C/C(=N\NC(=O)c1ccco1)c1cc(Cl)sc1Cl | 99.0 | 5.0 | -9.1 | 99.7 | -3.8 | 102.0 | . | . | . | .
COc1ccc(NC(=O)CCC(=O)Nc2ccc3nc(N4CCOCC4)cc(C)c3c2)c(OC)c1 | 106.0 | 8.0 | 4.6 | . | 4.3 | 106.0 | . | . | . | .
Cn1cc(S(=O)(=O)N2CCN(c3ccccc3)CC2)c(=O)n(C)c1=O | 116.0 | 15.0 | -4.5 | 94.9 | 11.5 | 112.0 | . | . | . | .
C#CCOCCOCCOCCNc1nc(N2CCN(C(=O)CCCCCCCCCCNC(=O)Cn3cc(CCCCCN)nn3)CC2)nc(N2CCN(C(=O)CCCCCCCCCCNC(=O)[C@H]([C@@H](C)CC)n3cc(CCCCCN)nn3)CC2)n1 | . | . | 124.1* | 109.5 | 74.3* | . | -2.4 | 123.0* | 58.0* | 5.3 | Fluor interf inh=>100
SMILES | MEKK3 PB1 HTS | MEKK2mut PB1 HTS | UBC13 polyUb | Pemphigus Ab inh | Apaf-1 inh | MEKK2 WT-MEK5 | Casp3 UBC13 ctr | UBC13 confirm | Apaf-1 inh conf | Rh110 interf inh | others
C#CCOCCOCCOCCNc1nc(N2CCN(C(=O)CCCCCCCCCCNC(=O)[C@H](CCCCN)n3cc(CCO)nn3)CC2)nc(N2CCN(C(=O)CCCCCCCCCCNC(=O)[C@H](CCCCN)n3cc(CCO)nn3)CC2)n1 | . | . | 116.6* | 117.6 | 64.0* | . | 3.0 | 124.6* | 46.4* | 0.6 | Fluor interf inh=>100
CCCCCCCCCCCCC/C=C/[C@@H](O)[C@@H](N)CO | . | . | 107.8* | 112.8 | 79.2* | . | -3.3 | 114.2* | 37.2 | 18.2
O=C(C[n+]1cc(-c2ccc(F)cc2)n2c1CCC2)Nc1nc(-c2ccccc2)cs1 | 98.0 | 1.0 | 21.8 | 100.9 | 8.3 | 127.0 | . | . | . | .
C#CCOCCOCCOCCNc1nc(N2CCN(C(=O)CCCCCCCCCCNC(=O)[C@H](CCCCN)n3cc(CCO)nn3)CC2)nc(N2CCN(C(=O)CCCCCCCCCCNC(=O)[C@@H]([C@H](C)O)n3cc(C)nn3)CC2)n1 | . | . | 120.8* | 157.5 | 59.2* | . | 2.5 | 121.6* | 31.0 | 5.9
COc1ccc(NS(=O)(=O)c2cc(C(=O)N3CCC3)ccc2C)cc1 | . | . | 71.4* | 104.7 | 47.5* | . | 2.6 | 77.3* | 12.8 | 3.5
O=[N+]([O-])c1cc([N+](=O)[O-])c2nonc2c1Nc1ccccc1O | 106.0 | 16.0 | -79.1 | 103.6 | 31.3 | 106.0 | . | . | . | .
